Reference: PubChem BioAssay AID652186 (Vanderbilt Specialized Chemistry Center, 2013)
Active and inactive are the calls of the source. No rule for the calls is given here.

Molecular target: Metabotropic glutamate receptor 8 (Rattus norvegicus) (UniProt P70579)
Experiment: glutamate potency shift at rat mGlu8 – cell-based, HEK293A, Galpha15, Fluo4 calcium, selectivity assay for mGlu5 silent allosteric modulator project (AID 652186)
Conditions: HEK293A rmGlu8+Galpha15, glutamate CRC
Summary of the method: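 Material: rat mGlu8 co-expressed with Galpha15 in HEK293 cells. Buffer or medium: HBSS, HEPES and probenecid buffer, pH 7.4. Also added: glutamate agonist, 9-point curve from 10 nM to 1 mM. Dosing: compound at 10 µM, 1% DMSO. Times: dye loading 60 min at 37°C, compound 20 s, glutamate 80 s. Signal: Fluo4 calcium fluorescence.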

Chain of Metabotropic glutamate receptor 8 (Rattus norvegicus) (P70579 whole entry, looked up): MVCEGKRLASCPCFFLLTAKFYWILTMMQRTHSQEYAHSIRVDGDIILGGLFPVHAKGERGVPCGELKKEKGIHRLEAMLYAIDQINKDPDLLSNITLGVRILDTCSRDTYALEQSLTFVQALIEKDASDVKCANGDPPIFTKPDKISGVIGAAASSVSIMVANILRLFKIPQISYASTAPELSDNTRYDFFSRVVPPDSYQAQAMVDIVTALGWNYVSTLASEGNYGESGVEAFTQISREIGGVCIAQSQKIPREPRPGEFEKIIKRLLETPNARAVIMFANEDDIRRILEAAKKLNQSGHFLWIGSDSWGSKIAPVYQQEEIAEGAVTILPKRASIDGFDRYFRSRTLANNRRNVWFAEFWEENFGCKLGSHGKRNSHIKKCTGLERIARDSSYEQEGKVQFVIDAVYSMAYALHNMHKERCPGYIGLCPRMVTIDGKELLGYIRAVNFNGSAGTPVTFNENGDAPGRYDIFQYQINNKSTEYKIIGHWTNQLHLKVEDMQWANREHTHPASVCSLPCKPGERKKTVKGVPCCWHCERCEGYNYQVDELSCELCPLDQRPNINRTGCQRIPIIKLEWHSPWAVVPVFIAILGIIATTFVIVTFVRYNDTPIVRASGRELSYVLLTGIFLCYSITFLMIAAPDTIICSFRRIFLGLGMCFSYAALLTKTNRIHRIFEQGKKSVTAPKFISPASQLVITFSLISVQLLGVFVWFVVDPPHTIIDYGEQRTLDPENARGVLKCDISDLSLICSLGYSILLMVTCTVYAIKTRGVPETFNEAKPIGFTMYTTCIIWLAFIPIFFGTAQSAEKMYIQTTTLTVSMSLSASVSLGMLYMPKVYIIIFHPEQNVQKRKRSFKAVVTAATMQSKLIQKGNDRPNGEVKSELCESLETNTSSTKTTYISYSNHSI

- glutamate EC50 in presence of 10 uM compound (vehicle ~3 uM): inactive
Compound: O=C(c1ccc(C#Cc2cccc(F)c2)cn1)N1CC2CC2C1 (stereo unspecified)
